Results pooled from the literature.
Lines come from different studies, so protocols differ.
Observed: cell growth or viability

SMILES | cell line | technique | time | endpoint | value
FC(F)(F)c1ccc(-c2cc(CNc3cccc4cccnc34)on2)cc1 | DND41 | MTS | 72 h | IC50 | 82.3 µM
C[C@H]1CNCCCN1c1nccc(-c2noc3c2CCC[C@@]32CCCc3sc(N)c(C#N)c32)n1 | NCI-H727 | – | 5 days | EC50 | 0.399 µM
C#CCOc1ccc2oc(-c3ccc(OC)cc3)c(C(=O)OCC)c2c1CN1CCCCC1 | J774.A1 | resazurin | – | IC50 | 8.2 µM
C[C@H](Oc1nccc(-c2noc([C@@]3(C)CCCc4sc(N)c(C#N)c43)n2)n1)[C@@H]1CCCN1C | NCI-H727 | – | 5 days | EC50 | 0.271 µM
c1ccc(-c2cc(CNc3cccc4cccnc34)on2)cc1 | DND41 | MTS | 72 h | IC50 | > 100 µM
C[C@H]1CNCCN1c1nccc(-c2noc([C@@]3(C)CCCc4sc(N)c(C#N)c43)n2)n1 | NCI-H727 | – | 5 days | EC50 | > 1 µM
FC(F)(F)c1cc(OCc2cc(-c3ccc(Cl)cc3Cl)no2)c2ccccc2n1 | DND41 | MTS | 72 h | IC50 | > 100 µM
CCOc1ccc(C(=O)CC(SCc2ccc(Cl)cc2)C(=O)OC)cc1 (stereo not shown) | WM 266-4 | MTT | 48 h | EC50 | 21 µM
C[C@H]1CN(C)CCCN1c1nccc(-c2noc([C@@]3(C)CCCc4sc(N)c(C#N)c43)n2)n1 | NCI-H727 | – | 5 days | EC50 | > 1 µM
O=c1cc(OCc2cc(-c3ccccn3)no2)c2ccccc2o1 | DND41 | MTS | 72 h | IC50 | > 100 µM
Cc1nc(Nc2ncc(C(=O)Nc3c(C)cccc3Cl)s2)cc(N2CC[C@H](O)C2)n1 | JeKo-1 | ATP luminescence | 72 h | IC50 | > 10 µM
C#CCNC(=O)c1c(-c2ccc(OC)cc2)oc2ccc(O)c(CN3CCCCC3)c12 | J774.A1 | resazurin | 18 h | IC50 | 27.8 µM
Nc1cccc2c1C(=O)N(C1CCC(=O)NC1=O)C2=O (stereo not shown) | OCI-Ly10 | CCK-8 | 7 days | IC50 | 0.36 µM
